Results published in ChEMBL document CHEMBL4665669, “Novel tertiary sulfonamide derivatives containing benzimidazole moiety as potent anti-gastric cancer agents: Design, synthesis and SAR studies” (Eur J Med Chem, 2019).
Calls of active or inactive are those of the source. The calls are words filed in the database; no cut-off is given here.

How the values were obtained:
[1] = Selectivity index, ratio of IC50 for human GES1 cells to IC50 for human MGC-803 cells assessed as inhibition of cell proliferation after 48 hrs by MTT assay
Summary of the method: (§1)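 Fold selectivity is the IC50 in GES-1 normal gastric epithelial cells divided by the IC50 in the gastric cancer line (HGC-27, MGC-803 or SGC-7901). Both IC50s come from 48 h exposure, MTT (4 h, 37 °C), DMSO solubilisation and 490 nm absorbance, with three independent experiments.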

[2] = tested on: MGC-803; assay: Induction of apoptosis in human MGC-803 cells assessed as upregulation of NOXA level at 0.5 to 1.5 umol/L after 48 hrs Western blot analysis; type: functional, cell-based; conditions: dose micromol/L 0.5-1.5, time 48.0 hrs
Summary of the method: (§2)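 Western blot. Cells were treated with compound concentrations or DMSO for 48 h, then lysed, and lysates were denatured, run on SDS-PAGE and transferred to nitrocellulose. After blocking in 5% skimmed milk, membranes were incubated with primary antibodies at 4 °C for 8 h, then secondary antibodies, with ECL detection.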

[3] = tested on: SGC-7901; assay: Inhibition of Ras/Raf/MEK/ERK signalling pathway in human SGC-7901 cells assessed as decrease in c-Raf phosphorylation after 48 hrs by Western blot analysis; type: cell-based; conditions: dose micromol/L 0.5-1.5, time 48.0 hrs
Summary of the method: (§3)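 Cells treated with graded concentrations or DMSO for 48 h, then harvested and lysed. Lysates denatured, resolved by SDS-PAGE and transferred to nitrocellulose. Membranes blocked with 5% skimmed milk and probed with primary antibodies at 4 °C for 8 h, then with secondary antibodies. Bands detected by ECL.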

[4] = tested on: HGC-27; assay: Cell cycle arrest in human HGC-27 cells assessed as accumulation at G2/M phase at 0.5 to 1.5 umol/L after 48 hrs by RNase/propidium iodide staining based flow cytometry; type: functional; conditions: dose micromol/L 0.5-1.5, time 48.0 hrs
Summary of the method: (§4)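 MGC-803, SGC-7901 and HGC-27 cells were seeded in 6-well plates and treated 48 h with compound or DMSO. Cells were then harvested and fixed in 70% cold ethanol at 4 °C for 8 h, and cell-cycle phase distribution was quantified by flow cytometry.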

[5] = tested on: HGC-27; assay: Inhibition of Akt/mTOR signalling pathway in human HGC-27 cells assessed as decrease in AKT phosphorylation at Ser473 residue at 0.5 to 1.5 umol/L after 48 hrs by Western blot analysis; type: cell-based; conditions: dose micromol/L 0.5-1.5, time 48.0 hrs; summary of the method: as §3
[6] = tested on: MGC-803; assay: Induction of apoptosis in human MGC-803 cells assessed as downregulation of Mcl-1 level at 0.5 to 1.5 umol/L after 48 hrs Western blot analysis; type: functional, cell-based; conditions: dose micromol/L 0.5-1.5, time 48.0 hrs; summary of the method: as §2
[7] = tested on: SGC-7901; assay: Inhibition of Akt/mTOR signalling pathway in human SGC-7901 cells assessed as decrease in AKT phosphorylation at Ser473 residue at 0.5 to 1.5 umol/L after 48 hrs by Western blot analysis; type: cell-based; conditions: dose micromol/L 0.5-1.5, time 48.0 hrs; summary of the method: as §3
[8] = tested on: HGC-27; assay: Inhibition of Ras/Raf/MEK/ERK signalling pathway in human HGC-27 cells assessed as decrease in c-Raf phosphorylation after 48 hrs by Western blot analysis; type: cell-based; conditions: dose micromol/L 0.5-1.5, time 48.0 hrs; summary of the method: as §3
[9] = tested on: SGC-7901; assay: Inhibition of Ras/Raf/MEK/ERK signalling pathway in human SGC-7901 cells assessed as decrease in MEK1 phosphorylation after 48 hrs by Western blot analysis; type: cell-based; conditions: dose micromol/L 0.5-1.5, time 48.0 hrs; summary of the method: as §3
[10] = tested on: HGC-27; assay: Inhibition of Ras/Raf/MEK/ERK signalling pathway in human HGC-27 cells assessed as decrease in MEK1 phosphorylation after 48 hrs by Western blot analysis; type: cell-based; conditions: dose micromol/L 0.5-1.5, time 48.0 hrs; summary of the method: as §3
[11] = tested on: SGC-7901; assay: Induction of apoptosis in human SGC-7901 cells assessed as upregulation of NOXA level at 0.5 to 1.5 umol/L after 48 hrs Western blot analysis; type: functional, cell-based; conditions: dose micromol/L 0.5-1.5, time 48.0 hrs; summary of the method: as §2
[12] = tested on: MGC-803; assay: Induction of apoptosis in human MGC-803 cells assessed as cleavage of caspase-7 at 0.5 to 1.5 umol/L after 48 hrs Western blot analysis; type: functional, cell-based; conditions: dose micromol/L 0.5-1.5, time 48.0 hrs; summary of the method: as §2
[13] = tested on: MGC-803; assay: Cell cycle arrest in human MGC-803 cells assessed as accumulation at G2/M phase at 0.5 to 1.5 umol/L after 48 hrs by RNase/propidium iodide staining based flow cytometry; type: functional; conditions: dose micromol/L 0.5-1.5, time 48.0 hrs; summary of the method: as §4
[14] = tested on: MGC-803; assay: Induction of apoptosis in human MGC-803 cells assessed as cleavage of PARP at 0.5 to 1.5 umol/L after 48 hrs Western blot analysis; type: functional, cell-based; conditions: dose micromol/L 0.5-1.5, time 48.0 hrs; summary of the method: as §2
[15] = tested on: HGC-27; assay: Induction of apoptosis in human HGC-27 cells induction of DNA fragmentation at 0.5 to 1.5 umol/L after 48 hrs by imaging analysis; type: functional, cell-based; conditions: dose micromol/L 0.5-1.5, time 48.0 hrs
[16] = tested on: SGC-7901; assay: Induction of apoptosis in human SGC-7901 cells assessed as downregulation of c-IAP1 level at 0.5 to 1.5 umol/L after 48 hrs Western blot analysis; type: functional, cell-based; conditions: dose micromol/L 0.5-1.5, time 48.0 hrs; summary of the method: as §2
[17] = tested on: MGC-803; assay: Induction of apoptosis in human MGC-803 cells assessed as increase in nucleus concentration at 0.5 to 1.5 umol/L after 48 hrs by imaging analysis; type: functional, cell-based; conditions: dose micromol/L 0.5-1.5, time 48.0 hrs
[18] = tested on: MCF7; assay: Anticancer activity against human MCF7 cells assessed as inhibition of cell proliferation after 48 hrs by MTT assay; type: functional, cell-based; conditions: MCF7, 48 h
Summary of the method: (§5)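 MTT assay with 48 h compound exposure. MTT solution was then added and incubated 4 h at 37 °C, the supernatant discarded and formazan dissolved in DMSO, with absorbance read at 490 nm. IC50 values were calculated from three independent experiments, reported as mean SD.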

[19] = tested on: MGC-803; assay: Anticancer activity against human MGC-803 cells assessed as inhibition of cell proliferation after 48 hrs by MTT assay; type: functional, cell-based; summary of the method: as §5
[20] = Selectivity index, ratio of IC50 for human GES1 cells to IC50 for human HGC-27 cells assessed as inhibition of cell proliferation after 48 hrs by MTT assay; summary of the method: as §1
[21] = tested on: MGC-803; assay: Cell cycle arrest at G2 phase in human MGC-803 cells assessed as downregulation of CDK1 level at 0.5 to 1.5 umol/L after 48 hrs by Western blot analysis; type: functional, cell-based; conditions: dose micromol/L 0.5-1.5, time 48.0 hrs; summary of the method: as §2
[22] = tested on: HGC-27; assay: Induction of apoptosis in human HGC-27 cells assessed as downregulation of Mcl-1 level at 0.5 to 1.5 umol/L after 48 hrs Western blot analysis; type: functional, cell-based; conditions: dose micromol/L 0.5-1.5, time 48.0 hrs; summary of the method: as §2
[23] = tested on: HGC-27; assay: Induction of apoptosis in human HGC-27 cells assessed as downregulation of XIAP level at 0.5 to 1.5 umol/L after 48 hrs Western blot analysis; type: functional, cell-based; conditions: dose micromol/L 0.5-1.5, time 48.0 hrs; summary of the method: as §2
[24] = tested on: HGC-27; assay: Cell cycle arrest at G2 phase in human HGC-27 cells assessed as downregulation of CDK1 level at 0.5 to 1.5 umol/L after 48 hrs by Western blot analysis; type: functional, cell-based; conditions: dose micromol/L 0.5-1.5, time 48.0 hrs; summary of the method: as §2
[25] = tested on: HGC-27; assay: Inhibition of colony formation in human HGC-27 cells at 0.5 to 1.5 umol/L after 7 days by crystal violet staining based assay; type: functional, cell-based; conditions: dose micromol/L 0.5-1.5, time 7.0 day
Summary of the method: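 5000 cells per well seeded and held 24 h at 37 °C, 5% CO2, then exposed to graded concentrations (0.5, 1, 1.5 µmol/L). After 7 days the medium was removed and wells were washed twice with PBS. Colonies fixed in 4% paraformaldehyde and stained with 0.1% crystal violet.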

[26] = tested on: SGC-7901; assay: Inhibition of Ras/Raf/MEK/ERK signalling pathway in human SGC-7901 cells assessed as decrease in ERK1/2 phosphorylation after 48 hrs by Western blot analysis; type: cell-based; conditions: dose micromol/L 0.5-1.5, time 48.0 hrs; summary of the method: as §3
[27] = tested on: SGC-7901; assay: Inhibition of Ras/Raf/MEK/ERK signalling pathway in human SGC-7901 cells assessed as effect on RAS level at 0.5 to 1.5 umol/L after 48 hrs by Western blot analysis; type: cell-based; conditions: dose micromol/L 0.5-1.5, time 48.0 hrs; summary of the method: as §3
[28] = tested on: MGC-803; assay: Inhibition of Ras/Raf/MEK/ERK signalling pathway in human MGC-803 cells assessed as effect on RAS level at 0.5 to 1.5 umol/L after 48 hrs by Western blot analysis; type: cell-based; conditions: dose micromol/L 0.5-1.5, time 48.0 hrs; summary of the method: as §3

SMILES: COc1cc(N(Cc2nc3ccccc3[nH]2)S(=O)(=O)c2ccc(C)cc2)cc(OC)c1OC
- Ratio IC50 [1]: 14.9
- Activity [2]: Active
- inhibition [3]: Dose-dependent effect
- Activity [4]: Active
- inhibition [5]: Active
- Activity [6]: Active
- inhibition [7]: Active
- inhibition [8]: Dose-dependent effect
- inhibition [9]: Dose-dependent effect
- inhibition [10]: Dose-dependent effect
- Activity [11]: Active
- Activity [12]: Active
- Activity [13]: Active
- Activity [14]: Active
- Activity [15]: Active
- Activity [16]: Active
- Activity [17]: Active
- IC50 [18]: 5.4 µM
- Activity [19]: Dose-dependent effect
- IC50 ([19]; MGC-803, 48 h): 1.02 µM
- Ratio IC50 [20]: 9.4
- Activity [21]: Active
- Activity [22]: Active
- Activity [23]: Active
- Activity [24]: Active
- inhibition [25]: Active
- inhibition [26]: Dose-dependent effect
- inhibition [27]: inactive
- inhibition [28]: inactive
